Measurements from ChEMBL document CHEMBL2010801, “Semisynthesis and antimicrobial activity of novel guttiferone-A derivatives” (Bioorg Med Chem, 2012).
≈ marks a conversion by molar mass, not a printed value. Calls of active or inactive are those of the source. No cut-off for these calls is given here.

Key:
[1] = Cytotoxicity against human PBMC after 48 hrs by MTT assay; assay type: cell-based; settings: PBMC (peripheral blood mononuclear cells)
Method in brief: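 Normal human PBMC from healthy volunteers were isolated by Ficoll-Hypaque density gradient and seeded at 2.4 × 10⁶ cells/mL. Compounds were added at 100 to 0.06 and cells held 48 h at 37 °C, 5% CO₂. MTT was then added for 4 h, formazan dissolved in DMSO and A560 read. Untreated cells were taken as 100% viability. CC50 was obtained by linear regression.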

[2] = test system: Staphylococcus epidermidis; experiment: Antimicrobial activity against Staphylococcus epidermidis ATCC 12228 after 24 hrs by broth microdilution method; assay type: functional
Method in brief: (§1)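 Microplate broth microdilution with a serial dilution series of compounds, using chloramphenicol as the antibacterial control. Bacterial plates were incubated at 35 °C for 24 h.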

Candida parapsilosis = experiment: Antifungal activity against Candida parapsilosis ATCC 69548 after 24 hrs by broth microdilution method; assay type: functional
Method in brief: (§2)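 Broth microdilution in microplates with a serial dilution series of compounds. Amphotericin B served as the fungicidal control and fluconazole as the fungistatic control. Yeast plates were incubated at 37 °C for 24 h.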

Proteus mirabilis = experiment: Antimicrobial activity against Proteus mirabilis ATCC 25933 after 24 hrs by broth microdilution method; assay type: functional; method in brief: as §1
Salmonella typhimurium = experiment: Antimicrobial activity against Salmonella typhimurium ATCC 14028 after 24 hrs by broth microdilution method; assay type: functional; settings: Salmonella enterica subsp. enterica serovar Typhimurium; method in brief: as §1
Bacillus cereus = experiment: Antimicrobial activity against Bacillus cereus ATCC 11778 after 24 hrs by broth microdilution method; assay type: functional; settings: for MIC: read-out: MIC100; method in brief: as §1
Pseudomonas aeruginosa = experiment: Antimicrobial activity against Pseudomonas aeruginosa ATCC 9027 after 24 hrs by broth microdilution method; assay type: functional; method in brief: as §1
[3] = test system: Staphylococcus epidermidis; experiment: Ratio of MIC100 for chloramphenicol to MIC100 of compound for Staphylococcus epidermidis ATCC 12228 after 24 hrs by broth microdilution method; assay type: functional
Candida albicans = experiment: Antifungal activity against Candida albicans ATCC 09548 after 24 hrs by broth microdilution method; assay type: functional; method in brief: as §2
Nannizzia gypsea = experiment: Antifungal activity against Microsporum gypseum after 48 hrs by broth microdilution method; assay type: functional
Method in brief: (§3)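 Broth microdilution against filamentous fungi with serially diluted compounds. Amphotericin B (fungicidal) and fluconazole (fungistatic) were run as controls. Plates were incubated at 30 °C for 48 h.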

Nakaseomyces glabratus = experiment: Antifungal activity against Candida glabrata ATCC 90030 after 24 hrs by broth microdilution method; assay type: functional; method in brief: as §2
Trichophyton tonsurans = experiment: Antifungal activity against Trichophyton tonsurans after 48 hrs by broth microdilution method; assay type: functional; method in brief: as §3
Escherichia coli = experiment: Antimicrobial activity against Escherichia coli ATCC 25922 after 24 hrs by broth microdilution method; assay type: functional; method in brief: as §1
Cryptococcus neoformans = experiment: Antifungal activity against Cryptococcus neoformans ATCC 90012 after 24 hrs by broth microdilution method; assay type: functional; method in brief: as §2
Candida tropicalis = experiment: Antifungal activity against Candida tropicalis ATCC 750 after 24 hrs by broth microdilution method; assay type: functional; method in brief: as §2
Staphylococcus aureus [4] = experiment: Ratio of MIC100 for chloramphenicol to MIC100 of compound for Staphylococcus aureus ATCC 6538 after 24 hrs by broth microdilution method; assay type: functional
Pichia kudriavzevii = experiment: Antifungal activity against Candida krusei ATCC 6258 after 24 hrs by broth microdilution method; assay type: functional; method in brief: as §2
Staphylococcus aureus [5] = experiment: Antimicrobial activity against Staphylococcus aureus ATCC 6538 after 24 hrs by broth microdilution method; assay type: functional; settings: ATCC 6538, 24 h; for MIC50: read-out: MIC50; for MIC: read-out: MIC100; method in brief: as §1

| Structure (SMILES) | CC50 at 48 h [1] [µM] | MIC50 (Candida parapsilosis) | MIC100 (Candida parapsilosis) | MIC100 (Proteus mirabilis) | MIC50 (Salmonella typhimurium) | MIC (Bacillus cereus; ATCC 11778, 24 h) [µM] | MIC50 (Pseudomonas aeruginosa) | MIC100 (Pseudomonas aeruginosa) | MIC50 (Candida albicans) | MIC100 (Candida albicans) | MIC50 (Nannizzia gypsea) | MIC100 (Nakaseomyces glabratus) | MIC100 (Escherichia coli) | MIC50 (Candida tropicalis) | MIC100 (Candida tropicalis) | Ratio (Staphylococcus aureus [4]) | MIC100 (Pichia kudriavzevii) | MIC50 (Staphylococcus aureus [5]) [µM] | MIC (Staphylococcus aureus [5]) [µM] | further results |
| --- | --- | --- | --- | --- | --- | --- | --- | --- | --- | --- | --- | --- | --- | --- | --- | --- | --- | --- | --- | --- |
| CC(C)=CCC[C@]1(C)[C@@H](CC=C(C)C)C[C@@]2(CC=C(C)C)C(=O)C(C(=O)c3ccc(OS(=O)(=O)c4ccc(C)cc4)c(OS(=O)(=O)c4ccc(C)cc4)c3)=C(O)[C@]1(CC=C(C)C)C2=O | > 113 | inactive | inactive | inactive | inactive | 21.9 (≈ 20 µg/mL) | inactive | inactive | inactive | inactive | inactive | inactive | inactive | inactive | inactive | 4.39 | inactive | 43 (≈ 39.2 µg/mL) | 2.74 (≈ 2.5 µg/mL) | MIC50 ([2]; ATCC 12228, 24 h): 2740 µM (≈ 2500 µg/mL); MIC50 (Bacillus cereus; ATCC 11778, 24 h): 171 µM (≈ 156 µg/mL); Ratio [3]: 3.5; MIC100 (Nannizzia gypsea): inactive; MIC50 (Nakaseomyces glabratus): inactive; MIC50 (Trichophyton tonsurans): inactive; MIC100 (Trichophyton tonsurans): inactive; MIC50 (Escherichia coli): inactive; MIC100 (Cryptococcus neoformans): inactive; MIC50 (Cryptococcus neoformans; ATCC 90012, 24 h): 43.9 µM (≈ 40 µg/mL); MIC50 (Pichia kudriavzevii): inactive |
| CC(=O)Oc1ccc(C(=O)C2=C(O)[C@]3(CC=C(C)C)C[C@H](CC=C(C)C)[C@@](C)(CCC=C(C)C)[C@](CC=C(C)C)(C2=O)C3=O)cc1OC(C)=O | 114 | inactive | inactive | inactive | inactive | 0.227 (≈ 0.156 µg/mL) | inactive | inactive | inactive | inactive | inactive | inactive | inactive | inactive | inactive | 3.31 | inactive | 56 (≈ 38.5 µg/mL) | 3.64 (≈ 2.5 µg/mL) | MIC50 [2]: inactive; MIC100 [2]: inactive; MIC50 (Proteus mirabilis): inactive; MIC100 (Salmonella typhimurium): inactive; MIC50 (Bacillus cereus): inactive; MIC (Trichophyton tonsurans; read-out: MIC100): 3640 µM (≈ 2500 µg/mL); MIC50 (Escherichia coli; ATCC 25922, 24 h): 1820 µM (≈ 1250 µg/mL); MIC50 (Cryptococcus neoformans; ATCC 90012, 24 h, read-out: MIC50): 56 µM (≈ 38.5 µg/mL); MIC (Cryptococcus neoformans; ATCC 90012, 24 h, read-out: MIC100): 3.64 µM (≈ 2.5 µg/mL); MIC50 (Pichia kudriavzevii; ATCC 6258, 24 h, read-out: MIC50): 3640 µM (≈ 2500 µg/mL) |
